≈ marks a conversion by molar mass, not a printed value. Calls of active or inactive are those of the source. No cut-off for these calls is given here.
How the values were obtained:
[1] = test system: Rhodotorula glutinis; experiment: Antifungal activity against Rhodotorula glutinis DSM 10134 assessed as growth inhibition; assay type: functional
[2] = test system: SK-OV-3; experiment: Antiproliferative activity against human SK-OV-3 cells assessed as cell growth inhibition; assay type: functional, cell-based
How it was run: (§1)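 IC50 (μM) determined against mammalian cell lines from the DSMZ ACC collection (SK-OV-3 without an ACC number), with epothilone B run in parallel as reference.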

[3] = test system: Bacillus subtilis; experiment: Antibacterial activity against Bacillus subtilis DSM 10 assessed as bacterial growth inhibition; assay type: functional
How it was run: (§2)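 Growth inhibition read as minimum inhibitory concentration (μg/mL) against strains from DSMZ. A positive-control antibiotic was run alongside.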

[4] = test system: Mycolicibacterium smegmatis; experiment: Antibacterial activity against Mycolicibacterium smegmatis ATCC 700084 assessed as bacterial growth inhibition; assay type: functional
[5] = test system: Staphylococcus aureus; experiment: Antibacterial activity against Staphylococcus aureus DSM 346 assessed as bacterial growth inhibition; assay type: functional; how it was run: as §2
[6] = test system: Acinetobacter baumannii; experiment: Antibacterial activity against Acinetobacter baumannii DSM 30008 assessed as bacterial growth inhibition; assay type: functional
[7] = test system: Chromobacterium violaceum; experiment: Antibacterial activity against Chromobacterium violaceum DSM 30191 assessed as bacterial growth inhibition; assay type: functional
[8] = test system: Escherichia coli; experiment: Antibacterial activity against Escherichia coli DSM 1116 assessed as bacterial growth inhibition; assay type: functional
[9] = test system: Pseudomonas aeruginosa; experiment: Antibacterial activity against Pseudomonas aeruginosa DSM 19882 assessed as bacterial growth inhibition; assay type: functional
[10] = test system: Mucor hiemalis; experiment: Antifungal activity against Mucor hiemalis DSM 2656 assessed as growth inhibition; assay type: functional
[11] = test system: Candida albicans; experiment: Antifungal activity against Candida albicans DSM 1665 assessed as growth inhibition; assay type: functional
[12] = test system: A549; experiment: Antiproliferative activity against human A549 cells assessed as cell growth inhibition; assay type: functional, cell-based; how it was run: as §1
[13] = test system: Schizosaccharomyces pombe; experiment: Antifungal activity against Schizosaccharomyces pombe DSM 70572 assessed as growth inhibition; assay type: functional
[14] = test system: Wickerhamomyces anomalus; experiment: Antifungal activity against Wickerhamomyces anomalus DSM 6766 assessed as growth inhibition; assay type: functional
[15] = Antiproliferative activity against mouse L929 cells assessed as cell growth inhibition; assay type: toxicity, cell-based; how it was run: as §1
[16] = test system: KB 3-1; experiment: Antiproliferative activity against human KB-3-1 cells assessed as cell growth inhibition; assay type: functional, cell-based; how it was run: as §1
[17] = test system: A-431; experiment: Antiproliferative activity against human A-431 cells assessed as cell growth inhibition; assay type: functional, cell-based; how it was run: as §1
[18] = test system: MCF7; experiment: Antiproliferative activity against human MCF7 cells assessed as cell growth inhibition; assay type: functional, cell-based; how it was run: as §1
[19] = test system: PC-3; experiment: Antiproliferative activity against human PC-3 cells assessed as cell growth inhibition; assay type: functional, cell-based; how it was run: as §1

| Structure (SMILES) | IC50 [2] [µM] | MIC [3] [µg/mL] | MIC [5] [µg/mL] | IC50 [12] [µM] | IC50 [15] [nM] | IC50 [16] [µM] | IC50 [17] [µM] | IC50 [18] [nM] | IC50 [19] [µM] | inhibition [1] | inhibition [4] | inhibition [6] | inhibition [7] | inhibition [8] | inhibition [9] | inhibition [10] | inhibition [11] | inhibition [13] | inhibition [14] | other results |
| --- | --- | --- | --- | --- | --- | --- | --- | --- | --- | --- | --- | --- | --- | --- | --- | --- | --- | --- | --- | --- |
| C/C(=C\c1csc(C)n1)[C@@H]1C[C@@H]2O[C@]2(C)CCC[C@H](C)[C@H](O)[C@@H](C)C(=O)C(C)(C)[C@@H](O)CC(=O)O1 [PATUPILONE] | 0.00018 | 8.3 (≈ 16.3 µM) | 0.21 (≈ 0.414 µM) | 5.3e-05 | 0.43 | 3.4e-05 | 5.1e-05 | 0.03 | 0.00028 |  |  |  |  |  |  |  |  |  |  | MIC [1]: 2.1 µg/mL (≈ 4.14 µM); MIC [4]: 1.7 µg/mL (≈ 3.35 µM); MIC [6]: 0.26 µg/mL (≈ 0.512 µM); MIC [7]: 0.42 µg/mL (≈ 0.827 µM); MIC [8]: 1.7 µg/mL (≈ 3.35 µM); MIC [9]: 0.21 µg/mL (≈ 0.414 µM); MIC [10]: 4.2 µg/mL (≈ 8.27 µM); MIC [11]: 8.3 µg/mL (≈ 16.3 µM); MIC [13]: 4.2 µg/mL (≈ 8.27 µM); MIC ([14]; Hansenula anomala): 8.3 µg/mL (≈ 16.3 µM) |
| C[C@@]12Cc3c(O)ccc(O)c3[C@@H]3OC(=O)[C@@]4(CC[C@@H]1O2)O[C@@H]34 | 47 | 17 (≈ 55.9 µM) |  | 19 | 2100 | 6.7 | 3.5 | 1900 | 18 | inactive | inactive | inactive | inactive | inactive | inactive | inactive | inactive | inactive | inactive |  |
| C[C@@]12CC3=C(C(=O)C=CC3=O)[C@@H]3OC(=O)[C@@]4(CC[C@@H]1O2)O[C@@H]34 | 30 | 67 (≈ 222 µM) | 67 (≈ 222 µM) | 57 | 6000 | 22 | 6.5 | 4200 | 19 | inactive | inactive | inactive | inactive | inactive | inactive | inactive | inactive | inactive | inactive |  |

From ChEMBL document CHEMBL5370667, “ent-Clavilactone J and Its Quinone Derivative, Meroterpenoids from the Fungus Resupinatus sp” (J Nat Prod, 2023)
